Converted amounts (≈) assume the structure as drawn.
Columns and labels:
Type in all cases: functional
[1] = test system: Trichophyton mentagrophytes; test: Antifungal activity against Trichophyton mentagrophytes 445 after 120 hrs by microbroth dilution method; conditions: Trichophyton mentagrophytes, 445, 120 h
Pichia kudriavzevii [2] = test: Antifungal activity against Candida krusei E28 after 48 hrs by microbroth dilution method; conditions: E28, 48 h
[3] = test system: Trichophyton mentagrophytes; test: Antifungal activity against Trichophyton mentagrophytes 445 after 72 hrs by microbroth dilution method; conditions: Trichophyton mentagrophytes, 445, 72 h
Escherichia coli [4] = test: Antibacterial activity against Escherichia coli CCM 4517 after 48 hrs by microbroth dilution method; conditions: CCM 4517, 48 h
Outline: (§1)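 Microbroth dilution modified per M07-A07 in Mueller-Hinton broth, pH 7.4 (±0.2). Inoculum in sterile water adjusted to 0.5 McFarland. MIC taken as growth reduction of at least 90% (IC90) versus control, read visually and at 540 nm after 24 and 48 h incubation in the dark.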

[5] = test system: Staphylococcus epidermidis; test: Antibacterial activity against Staphylococcus epidermidis H 6966/08 after 48 hrs by microbroth dilution method; conditions: H 6966/08, 48 h; outline: as §1
Staphylococcus aureus [6] = test: Antibacterial activity against methicillin-resistant Staphylococcus aureus H 5996/08 after 48 hrs by microbroth dilution method; conditions: H 5996/08, 48 h
Outline: (§2)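 Microdilution broth method modified after M07-A07 in Mueller-Hinton broth adjusted to pH 7.4 (±0.2). Inoculum prepared in sterile water to 0.5 McFarland (1.5 × 10^8 CFU/mL). MIC taken as growth reduction versus control (IC95 per table header), read visually and spectrophotometrically at 540 nm after 24 and 48 h incubation in the dark.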

Candida albicans [7] = test: Antifungal activity against Candida albicans ATCC 44859 after 48 hrs by microbroth dilution method; conditions: ATCC 44859, 48 h
Escherichia coli [8] = test: Antibacterial activity against Escherichia coli CCM 4517 after 24 hrs by microbroth dilution method; conditions: CCM 4517, 24 h; outline: as §1
Staphylococcus aureus [9] = test: Antibacterial activity against Staphylococcus aureus CCM 4516/08 after 48 hrs by microbroth dilution method; conditions: CCM 4516/08, 48 h; outline: as §2
Klebsiella pneumoniae [10] = test: Antibacterial activity against Klebsiella pneumoniae D 11750/08 after 48 hrs by microbroth dilution method; conditions: D 11750/08, 48 h; outline: as §1
Enterococcus sp. [11] = test: Antibacterial activity against Enterococcus sp. J 14365/08 after 24 hrs by microbroth dilution method; conditions: J 14365/08, 24 h; outline: as §1
Trichosporon asahii [12] = test: Antifungal activity against Trichosporon asahii 1188 after 48 hrs by microbroth dilution method; conditions: Trichosporon asahii, 1188, 48 h
Klebsiella pneumoniae [13] = test: Antibacterial activity against Klebsiella pneumoniae D 11750/08 after 24 hrs by microbroth dilution method; conditions: D 11750/08, 24 h; outline: as §1
Enterococcus sp. [14] = test: Antibacterial activity against Enterococcus sp. J 14365/08 after 48 hrs by microbroth dilution method; conditions: J 14365/08, 48 h; outline: as §1
Candida tropicalis [15] = test: Antifungal activity against Candida tropicalis 156 after 24 hrs by microbroth dilution method; conditions: Candida tropicalis, 156, 24 h
Pichia kudriavzevii [16] = test: Antifungal activity against Candida krusei E28 after 24 hrs by microbroth dilution method; conditions: E28, 24 h
Lichtheimia corymbifera [17] = test: Antifungal activity against Absidia corymbifera 272 after 24 hrs by microbroth dilution method; conditions: Lichtheimia corymbifera, 272, 24 h
[18] = test system: Staphylococcus epidermidis; test: Antibacterial activity against Staphylococcus epidermidis H 6966/08 after 24 hrs by microbroth dilution method; conditions: H 6966/08, 24 h; outline: as §1
Nakaseomyces glabratus [19] = test: Antifungal activity against Candida glabrata 20/I after 24 hrs by microbroth dilution method
Candida tropicalis [20] = test: Antifungal activity against Candida tropicalis 156 after 48 hrs by microbroth dilution method; conditions: Candida tropicalis, 156, 48 h
Lichtheimia corymbifera [21] = test: Antifungal activity against Absidia corymbifera 272 after 48 hrs by microbroth dilution method; conditions: Lichtheimia corymbifera, 272, 48 h
Nakaseomyces glabratus [22] = test: Antifungal activity against Candida glabrata 20/I after 48 hrs by microbroth dilution method
Klebsiella pneumoniae [23] = test: Antibacterial activity against ESBL-positive Klebsiella pneumoniae J 14368/08 after 48 hrs by microbroth dilution method; conditions: J 14368/08, 48 h; outline: as §1
Candida albicans [24] = test: Antifungal activity against Candida albicans ATCC 44859 after 24 hrs by microbroth dilution method; conditions: ATCC 44859, 24 h
Staphylococcus aureus [25] = test: Antibacterial activity against methicillin-resistant Staphylococcus aureus H 5996/08 after 24 hrs by microbroth dilution method; conditions: H 5996/08, 24 h; outline: as §2
Klebsiella pneumoniae [26] = test: Antibacterial activity against ESBL-positive Klebsiella pneumoniae J 14368/08 after 24 hrs by microbroth dilution method; conditions: J 14368/08, 24 h; outline: as §1
Trichosporon asahii [27] = test: Antifungal activity against Trichosporon asahii 1188 after 24 hrs by microbroth dilution method; conditions: Trichosporon asahii, 1188, 24 h
Staphylococcus aureus [28] = test: Antibacterial activity against Staphylococcus aureus CCM 4516/08 after 24 hrs by microbroth dilution method; conditions: CCM 4516/08, 24 h; outline: as §1

Row | Compound | MIC [1] [µM] | MIC (Pichia kudriavzevii [2]) [µM] | MIC [3] [µM] | MIC (Escherichia coli [4]) [µM] | MIC [5] [µM] | MIC (Staphylococcus aureus [6]) [µM] | MIC (Candida albicans [7]) [µM] | MIC (Escherichia coli [8]) [µM] | MIC (Staphylococcus aureus [9]) [µM] | MIC (Klebsiella pneumoniae [10]) [µM] | MIC (Enterococcus sp. [11]) [µM] | MIC (Trichosporon asahii [12]) [µM] | MIC (Klebsiella pneumoniae [13]) [µM] | MIC (Enterococcus sp. [14]) [µM] | MIC (Candida tropicalis [15]) [µM] | MIC (Pichia kudriavzevii [16]) [µM] | MIC (Lichtheimia corymbifera [17]) [µM] | MIC [18] [µM] | MIC (Nakaseomyces glabratus [19]) [µM] | MIC (Candida tropicalis [20]) [µM] | other results
1 | O=C(NCc1ccccc1)Oc1ccc(Cl)cc1C(=O)Nc1ccc(F)cc1 | 250 (≈ 99.7 µg/mL) | > 250 | 250 (≈ 99.7 µg/mL) | > 500 | 15.6 (≈ 6.23 µg/mL) | 31.2 (≈ 12.5 µg/mL) | > 250 | > 500 | 15.6 (≈ 6.23 µg/mL) | > 500 | > 500 | > 250 | > 500 | > 500 | > 250 | 250 (≈ 99.7 µg/mL) | 250 (≈ 99.7 µg/mL) | 15.6 (≈ 6.23 µg/mL) | 125 (≈ 49.9 µg/mL) | > 250 | MIC (Lichtheimia corymbifera [21]): > 250 µM; MIC (Nakaseomyces glabratus [22]): > 250 µM; MIC (Klebsiella pneumoniae [23]): > 500 µM; MIC (Candida albicans [24]): 250 µM (≈ 99.7 µg/mL); MIC (Staphylococcus aureus [25]): 15.6 µM (≈ 6.23 µg/mL); MIC (Klebsiella pneumoniae [26]): > 500 µM; MIC (Trichosporon asahii [27]): 125 µM (≈ 49.9 µg/mL); MIC (Staphylococcus aureus [28]): 15.6 µM (≈ 6.23 µg/mL)
2 | O=C(NCCc1ccccc1)Oc1ccc(Cl)cc1C(=O)Nc1ccc(Br)cc1 | 3.9 (≈ 1.85 µg/mL) | > 125 | 3.9 (≈ 1.85 µg/mL) | > 500 | 0.98 (≈ 0.464 µg/mL) | 1.95 (≈ 0.924 µg/mL) | > 125 | > 500 | 1.95 (≈ 0.924 µg/mL) | > 500 | > 500 | 62.5 (≈ 29.6 µg/mL) | > 500 | > 500 | > 125 | > 125 | 125 (≈ 59.2 µg/mL) | ≤ 0.49 | 125 (≈ 59.2 µg/mL) | > 125 | MIC (Lichtheimia corymbifera [21]): 125 µM (≈ 59.2 µg/mL); MIC (Nakaseomyces glabratus [22]): 125 µM (≈ 59.2 µg/mL); MIC (Klebsiella pneumoniae [23]): > 500 µM; MIC (Candida albicans [24]): > 125 µM; MIC (Staphylococcus aureus [25]): 0.98 µM (≈ 0.464 µg/mL); MIC (Klebsiella pneumoniae [26]): > 500 µM; MIC (Trichosporon asahii [27]): 62.5 µM (≈ 29.6 µg/mL); MIC (Staphylococcus aureus [28]): ≤ 0.49 µM
3 | O=C(NC12CC3CC(CC(C3)C1)C2)Oc1ccc(Cl)cc1C(=O)Nc1ccc(Br)cc1 | 7.81 (≈ 3.93 µg/mL) | > 125 | 7.81 (≈ 3.93 µg/mL) | > 250 | 1.95 (≈ 0.982 µg/mL) | 3.9 (≈ 1.96 µg/mL) | > 125 | > 250 | 1.95 (≈ 0.982 µg/mL) | > 250 | > 500 | > 125 | > 250 | > 500 | > 125 | > 125 | > 125 | 0.98 (≈ 0.494 µg/mL) | > 125 | > 125 | MIC (Lichtheimia corymbifera [21]): > 125 µM; MIC (Nakaseomyces glabratus [22]): > 125 µM; MIC (Klebsiella pneumoniae [23]): 125 µM (≈ 63 µg/mL); MIC (Candida albicans [24]): > 125 µM; MIC (Staphylococcus aureus [25]): 1.95 µM (≈ 0.982 µg/mL); MIC (Klebsiella pneumoniae [26]): 31.2 µM (≈ 15.7 µg/mL); MIC (Trichosporon asahii [27]): > 125 µM; MIC (Staphylococcus aureus [28]): 0.98 µM (≈ 0.494 µg/mL)
4 | O=C(NC1CCCCC1)Oc1ccc(Cl)cc1C(=O)Nc1ccc(F)cc1 | 1.95 (≈ 0.762 µg/mL) | > 125 | 1.95 (≈ 0.762 µg/mL) | > 125 | 7.81 (≈ 3.05 µg/mL) | 31.2 (≈ 12.2 µg/mL) | > 125 | > 125 | 15.6 (≈ 6.1 µg/mL) | > 125 | > 125 | > 125 | > 125 | > 125 | > 125 | > 125 | 125 (≈ 48.9 µg/mL) | 7.81 (≈ 3.05 µg/mL) | 125 (≈ 48.9 µg/mL) | > 125 | MIC (Lichtheimia corymbifera [21]): > 125 µM; MIC (Nakaseomyces glabratus [22]): > 125 µM; MIC (Klebsiella pneumoniae [23]): 62.5 µM (≈ 24.4 µg/mL); MIC (Candida albicans [24]): > 125 µM; MIC (Staphylococcus aureus [25]): 31.2 µM (≈ 12.2 µg/mL); MIC (Klebsiella pneumoniae [26]): 62.5 µM (≈ 24.4 µg/mL); MIC (Trichosporon asahii [27]): 62.5 µM (≈ 24.4 µg/mL); MIC (Staphylococcus aureus [28]): 15.6 µM (≈ 6.1 µg/mL)
5 | O=C(Nc1ccccc1)Oc1ccc(Cl)cc1C(=O)Nc1ccc(F)cc1 | 15.6 (≈ 6.01 µg/mL) | > 250 | 3.9 (≈ 1.5 µg/mL) | > 500 | 7.81 (≈ 3.01 µg/mL) | 7.81 (≈ 3.01 µg/mL) | > 250 | > 500 | 7.81 (≈ 3.01 µg/mL) | 250 (≈ 96.2 µg/mL) | 250 (≈ 96.2 µg/mL) | > 250 | 250 (≈ 96.2 µg/mL) | 250 (≈ 96.2 µg/mL) | > 250 | > 250 | > 250 | 7.81 (≈ 3.01 µg/mL) | > 250 | > 250 | MIC (Lichtheimia corymbifera [21]): > 250 µM; MIC (Nakaseomyces glabratus [22]): > 250 µM; MIC (Klebsiella pneumoniae [23]): 250 µM (≈ 96.2 µg/mL); MIC (Candida albicans [24]): > 250 µM; MIC (Staphylococcus aureus [25]): 7.81 µM (≈ 3.01 µg/mL); MIC (Klebsiella pneumoniae [26]): 250 µM (≈ 96.2 µg/mL); MIC (Trichosporon asahii [27]): > 250 µM; MIC (Staphylococcus aureus [28]): 7.81 µM (≈ 3.01 µg/mL)
6 | O=C(NCc1ccccc1)Oc1ccc(Cl)cc1C(=O)Nc1ccc(Br)cc1 | 3.9 (≈ 1.79 µg/mL) | 62.5 (≈ 28.7 µg/mL) | 3.9 (≈ 1.79 µg/mL) | > 500 | 0.98 (≈ 0.451 µg/mL) | 1.95 (≈ 0.896 µg/mL) | 62.5 (≈ 28.7 µg/mL) | > 500 | 0.98 (≈ 0.451 µg/mL) | > 500 | > 500 | 15.6 (≈ 7.18 µg/mL) | > 500 | > 500 | 125 (≈ 57.5 µg/mL) | 62.5 (≈ 28.7 µg/mL) | 7.81 (≈ 3.59 µg/mL) | ≤ 0.49 | 31.2 (≈ 14.4 µg/mL) | 125 (≈ 57.5 µg/mL) | MIC (Lichtheimia corymbifera [21]): 7.81 µM (≈ 3.59 µg/mL); MIC (Nakaseomyces glabratus [22]): 31.2 µM (≈ 14.4 µg/mL); MIC (Klebsiella pneumoniae [23]): > 500 µM; MIC (Candida albicans [24]): 62.5 µM (≈ 28.7 µg/mL); MIC (Staphylococcus aureus [25]): ≤ 0.49 µM; MIC (Klebsiella pneumoniae [26]): > 500 µM; MIC (Trichosporon asahii [27]): 15.6 µM (≈ 7.18 µg/mL); MIC (Staphylococcus aureus [28]): ≤ 0.49 µM
